# According to paper PMC9636331 (Blood Advances, 2022):
# Where “and” joins values, the source holds several entries; their conditions need not be identical. Equal values may be shown once. Entries after “also recorded” stand apart in the source; their conditions may differ.
# Columns and labels:
# [1] = test system: PNH patients with active hemolysis; experiment: Serum LDH levels, phase 2 study of iptacopan monotherapy; format: in vivo, human; conditions: cohort 2 (50/200 mg bid), until week 12
# How it was run: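 Primary endpoint: serum LDH reduction ≥60% from baseline, or LDH below ULN, at any time up to week 12. Baseline was the mean of the last 3 screening values before randomization. If LDH had not fallen ≥40% by day 15, the dose was to be raised from day 17, and raised further for cohort 1 at day 29, with a maximum of 200 mg twice daily.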
# [2] = test system: PNH patients with active hemolysis; experiment: Hb and other markers of hemolysis; format: in vivo, human
# How it was run: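 Secondary hemolysis markers (total and free Hb, bilirubin, reticulocyte count, RBC count, haptoglobin) were measured in PNH patients over 12 weeks of twice-daily test compound. Dosing was 25 mg for 4 weeks then 100 mg (cohort 1), or 50 mg then 200 mg (cohort 2). Baseline for each variable was the mean of all pretreatment values.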
# [3] = test system: PNH-type RBCs; experiment: Flow cytometry of PNH-type RBCs and C3 fragment deposition on RBCs; format: in vivo, human
# [4] = test system: PNH patients with active hemolysis; experiment: Safety and tolerability; format: in vivo, human
# [5] = Plasma pharmacokinetics of iptacopan; format: in vivo, human
# How it was run: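 Plasma samples were taken predose on days 2, 15, 29 and 57, and at 0.25, 1, 2, 4 and 6 h post-dose on days 29 and 57. Doses were 25/50 mg twice daily for 4 weeks, then 100/200 mg twice daily. Assay was validated LC-MS/MS, LLOQ approximately 1 ng/mL. Cmax, AUC, Ctrough and Tmax were derived noncompartmentally.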
# [6] = test system: complement alternative pathway; experiment: Wieslab complement assay; format: in vivo, human; conditions: 200 mg twice daily; data not shown
# How it was run: (§1)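 Adult PNH patients, randomized 1:1, took the test compound 25 mg twice daily for 4 weeks then 100 mg twice daily (cohort 1), or 50 mg then 200 mg twice daily (cohort 2). Alternative-pathway target engagement was measured as circulating fragment Bb and by Wieslab assay. Sigmoid Emax models related both to individual steady-state Ctrough at baseline and after 4 weeks at each dose (days 29, 57).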
# [7] = test system: fragment Bb; experiment: Circulating fragment of factor B; format: in vivo, human; conditions: after the first dose of 25 mg twice daily or higher
# How it was run: as §1
# [8] = ref data on file, cited from earlier work
# [9] = test system: PNH patients with persistent hemolysis despite ongoing treatment with eculizumab; conditions: add-on to eculizumab, week 13; cited from earlier work
# [10] = until data cutoff, listed as iptacopan
# [11] = nonclinical and phase 1 studies
smiles,measurement,setting,value
CCO[C@H]1CCN(Cc2c(OC)cc(C)c3[nH]ccc23)[C@H](c2ccc(C(=O)O)cc2)C1 [Iptacopan],LDH levels maintained by all patients,[1],< 1.5 × ULN
same,Patients with Hb levels above 120 g/L,"[2]; week 12, both cohorts",5
same,"Patients achieving reticulocyte count ≤150 × 10^9/L, number","[2]; week 12, cohort 1",4
same,"Patients achieving reticulocyte count ≤150 × 10^9/L, percent","[2]; week 12, cohort 1",66.7%
same,Patients with Hb levels above 120 g/L,"[2]; week 12, cohort 1",3
same,Mean bilirubin level,"[2]; week 12, cohort 1, baseline 32.4",11.7 µmol/L
same,Mean Hb level,"[2]; week 12, cohort 1, baseline 88.5",115.2 g/L
same,Mean reticulocyte count,"[2]; week 12, cohort 1, baseline 217.6",1.308e+11 L⁻¹
same,"Patients achieving reticulocyte count ≤150 × 10^9/L, number","[2]; week 12, cohort 2",4
same,"Patients achieving reticulocyte count ≤150 × 10^9/L, percent","[2]; week 12, cohort 2",100%
same,Patients with Hb levels above 120 g/L,"[2]; week 12, cohort 2",2
same,Mean bilirubin level,"[2]; week 12, cohort 2, baseline 35.3",14.8 µmol/L
same,Mean Hb level,"[2]; week 12, cohort 2, baseline 76.9",109.0 g/L
same,Mean reticulocyte count,"[2]; week 12, cohort 2, baseline 211.1",1.048e+11 L⁻¹
same,"Clone size (PNH red blood cells, type II+III) (%), mean, Raw","[3]; Week 12, 25 mg/100 mg (cohort 1), baseline 33.6",82.9%
same,"Clone size (PNH red blood cells, type II+III) (%), mean, Raw","[3]; Week 12, 50 mg/200 mg (cohort 2), baseline 49.1",91.1%
same,Effect on C3d deposition on RBC,[3]; both cohorts,near-total abrogation of C3d deposition on RBC
same,AE by preferred term: Abdominal discomfort,"[4]; 25 mg/100 mg, n = 7",2 (28.6) n (%)
same,AE by preferred term: Blood alkaline phosphatase increased,"[4]; 25 mg/100 mg, n = 7",1 (14.3) n (%)
same,AE by preferred term: Cough,"[4]; 25 mg/100 mg, n = 7",2 (28.6) n (%)
same,AE by preferred term: Headache,"[4]; 25 mg/100 mg, n = 7",1 (14.3) n (%)
same,AE by preferred term: Oropharyngeal pain,"[4]; 25 mg/100 mg, n = 7",2 (28.6) n (%)
same,AE by preferred term: Pyrexia,"[4]; 25 mg/100 mg, n = 7",2 (28.6) n (%)
same,AE by preferred term: Upper respiratory tract infection,"[4]; 25 mg/100 mg, n = 7",2 (28.6) n (%)
same,"AEs leading to discontinuation of study treatment, number of events (nE)","[4]; 25 mg/100 mg, n = 7",0
same,"AEs leading to discontinuation of study treatment, number of patients","[4]; 25 mg/100 mg, n = 7",0 nS (%)
same,"AEs of mild intensity, number of events (nE)","[4]; 25 mg/100 mg, n = 7",29
same,"AEs of mild intensity, number of patients","[4]; 25 mg/100 mg, n = 7",4 (57.1) nS (%)
same,"AEs of moderate intensity, number of events (nE)","[4]; 25 mg/100 mg, n = 7",2
same,"AEs of moderate intensity, number of patients","[4]; 25 mg/100 mg, n = 7",1 (14.3) nS (%)
same,"AEs of severe/serious intensity, number of events (nE)","[4]; 25 mg/100 mg, n = 7",0
same,"AEs of severe/serious intensity, number of patients","[4]; 25 mg/100 mg, n = 7",0 nS (%)
same,"Study drug-related AEs leading to discontinuation of study treatment, number of events (nE)","[4]; 25 mg/100 mg, n = 7",0
same,"Study drug-related AEs leading to discontinuation of study treatment, number of patients","[4]; 25 mg/100 mg, n = 7",0 nS (%)
same,"Study drug-related AEs, number of events (nE)","[4]; 25 mg/100 mg, n = 7",6
same,"Study drug-related AEs, number of patients","[4]; 25 mg/100 mg, n = 7",1 (14.3) nS (%)
same,"Total AEs, number of events (nE)","[4]; 25 mg/100 mg, n = 7",31
same,"Total AEs, number of patients","[4]; 25 mg/100 mg, n = 7",4 (57.1) nS (%)
same,AE by preferred term: Abdominal discomfort,"[4]; 50 mg/200 mg, n = 6",0 n (%)
same,AE by preferred term: Blood alkaline phosphatase increased,"[4]; 50 mg/200 mg, n = 6",1 (16.7) n (%)
same,AE by preferred term: Headache,"[4]; 50 mg/200 mg, n = 6",3 (50.0) n (%)
same,AE by preferred term: Oropharyngeal pain,"[4]; 50 mg/200 mg, n = 6",0 n (%)
same,AE by preferred term: Pyrexia,"[4]; 50 mg/200 mg, n = 6",0 n (%)
same,AE by preferred term: Upper respiratory tract infection,"[4]; 50 mg/200 mg, n = 6",0 n (%)
same,"AEs leading to discontinuation of study treatment, number of events (nE)","[4]; 50 mg/200 mg, n = 6",1
same,"AEs leading to discontinuation of study treatment, number of patients","[4]; 50 mg/200 mg, n = 6",1 (16.7) nS (%)
same,"AEs of mild intensity, number of events (nE)","[4]; 50 mg/200 mg, n = 6",6
same,"AEs of mild intensity, number of patients","[4]; 50 mg/200 mg, n = 6",4 (66.7) nS (%)
same,"AEs of moderate intensity, number of events (nE)","[4]; 50 mg/200 mg, n = 6",1
same,"AEs of moderate intensity, number of patients","[4]; 50 mg/200 mg, n = 6",1 (16.7) nS (%)
same,"AEs of severe/serious intensity, number of events (nE)","[4]; 50 mg/200 mg, n = 6",0
same,"AEs of severe/serious intensity, number of patients","[4]; 50 mg/200 mg, n = 6",0 nS (%)
same,"Study drug-related AEs leading to discontinuation of study treatment, number of events (nE)","[4]; 50 mg/200 mg, n = 6",1
same,"Study drug-related AEs leading to discontinuation of study treatment, number of patients","[4]; 50 mg/200 mg, n = 6",1 (16.7) nS (%)
same,"Study drug-related AEs, number of events (nE)","[4]; 50 mg/200 mg, n = 6",3
same,"Study drug-related AEs, number of patients","[4]; 50 mg/200 mg, n = 6",3 (50.0) nS (%)
same,"Total AEs, number of events (nE)","[4]; 50 mg/200 mg, n = 6",7
same,"Total AEs, number of patients","[4]; 50 mg/200 mg, n = 6",5 (83.3) nS (%)
same,Deaths,"[4]; 13 patients, until data cutoff",No deaths
same,Tolerability,"[4]; 13 patients, until data cutoff",overall well-tolerated and safe
same,Tolerability,"[4]; 13 patients, until data cutoff, listed as iptacopan",safe and well-tolerated
same,AE by preferred term: Abdominal discomfort,"[4]; Total, n = 13",2 (15.4) n (%)
same,AE by preferred term: Blood alkaline phosphatase increased,"[4]; Total, n = 13",2 (15.4) n (%)
same,AE by preferred term: Cough,"[4]; Total, n = 13",2 (15.4) n (%)
same,AE by preferred term: Headache,"[4]; Total, n = 13",4 (30.8) n (%)
same,AE by preferred term: Oropharyngeal pain,"[4]; Total, n = 13",2 (15.4) n (%)
same,AE by preferred term: Pyrexia,"[4]; Total, n = 13",2 (15.4) n (%)
same,AE by preferred term: Upper respiratory tract infection,"[4]; Total, n = 13",2 (15.4) n (%)
same,"AEs leading to discontinuation of study treatment, number of events (nE)","[4]; Total, n = 13",1
same,"AEs leading to discontinuation of study treatment, number of patients","[4]; Total, n = 13",1 (7.7) nS (%)
same,"AEs of mild intensity, number of events (nE)","[4]; Total, n = 13",35
same,"AEs of mild intensity, number of patients","[4]; Total, n = 13",8 (61.5) nS (%)
same,"AEs of moderate intensity, number of events (nE)","[4]; Total, n = 13",3
same,"AEs of moderate intensity, number of patients","[4]; Total, n = 13",2 (15.4) nS (%)
same,"AEs of severe/serious intensity, number of events (nE)","[4]; Total, n = 13",0
same,"AEs of severe/serious intensity, number of patients","[4]; Total, n = 13",0 nS (%)
same,"Study drug-related AEs leading to discontinuation of study treatment, number of events (nE)","[4]; Total, n = 13",1
same,"Study drug-related AEs leading to discontinuation of study treatment, number of patients","[4]; Total, n = 13",1 (7.7) nS (%)
same,"Study drug-related AEs, number of events (nE)","[4]; Total, n = 13",9
same,"Study drug-related AEs, number of patients","[4]; Total, n = 13",4 (30.8) nS (%)
same,"Total AEs, number of events (nE)","[4]; Total, n = 13",38
same,"Total AEs, number of patients","[4]; Total, n = 13",9 nS (%) and 9 (69.2) nS (%)
same,"Study drug-related AEs, number of patients","[4]; Total, n = 13, listed as iptacopan",4 nS (%)
same,Dose dependence of the AE profile of the 2 cohorts,[4]; in vivo,no dose-dependent changes in the AE profile
same,Severe or serious AEs,[4]; until data cutoff,no severe or serious AEs
same,Breakthrough hemolysis,[4]; [10],no breakthrough hemolysis was observed; also recorded: no thromboembolic events or breakthrough hemolysis were reported
same,Severe or serious AEs,[4]; [10],no severe or serious adverse events reported; also recorded: no serious nor severe AEs
same,Thromboembolic events,"[4]; until data cutoff, no prophylactic anticoagulation",No thromboembolic events were reported; also recorded: no thromboembolic events were observed; also recorded: no thromboembolic events or breakthrough hemolysis were reported
same,Dose proportionality of exposure (AUClast and Cmax),[5]; 25 to 200 mg twice daily,underproportional in relationship to dose
same,Mean trough level exposures,"[5]; doses of ≥50 mg twice daily, steady state",≥ 900 ng/mL
same,AUC(0-t),"[5]; human, plasma, oral, 25 mg",6290 ng·h/mL
same,AUC(0-t),"[5]; human, plasma, oral, 200 mg",19900 ng·h/mL
same,Cmax,"[5]; human, plasma, oral, 200 mg",4520 ng/mL
same,Suppression of alternative pathway activity (Wieslab assay),[6],near-maximal inhibition
same,Bb levels,[7],decreased rapidly
same,Absorption,[8]; [11],high absorption
same,Clearance,[8]; [11],moderate clearance
same,Direct renal excretion (share of clearance),[8],~25%
same,Ethnic sensitivity,[8],no ethnic sensitivity
same,Food effect,[8],no food effect
same,Terminal half-life in human plasma,[8],approximately 20 hours
same,Effect of iptacopan add-on on hemolysis and Hb levels,[9],significant reductions in both intra- and extravascular hemolysis and transfusion-free improvements in Hb levels
